Data set [1] concerns the target T1, Heat shock factor protein 1 (Homo sapiens) (UniProt Q00613).
T1 sequence (whole entry): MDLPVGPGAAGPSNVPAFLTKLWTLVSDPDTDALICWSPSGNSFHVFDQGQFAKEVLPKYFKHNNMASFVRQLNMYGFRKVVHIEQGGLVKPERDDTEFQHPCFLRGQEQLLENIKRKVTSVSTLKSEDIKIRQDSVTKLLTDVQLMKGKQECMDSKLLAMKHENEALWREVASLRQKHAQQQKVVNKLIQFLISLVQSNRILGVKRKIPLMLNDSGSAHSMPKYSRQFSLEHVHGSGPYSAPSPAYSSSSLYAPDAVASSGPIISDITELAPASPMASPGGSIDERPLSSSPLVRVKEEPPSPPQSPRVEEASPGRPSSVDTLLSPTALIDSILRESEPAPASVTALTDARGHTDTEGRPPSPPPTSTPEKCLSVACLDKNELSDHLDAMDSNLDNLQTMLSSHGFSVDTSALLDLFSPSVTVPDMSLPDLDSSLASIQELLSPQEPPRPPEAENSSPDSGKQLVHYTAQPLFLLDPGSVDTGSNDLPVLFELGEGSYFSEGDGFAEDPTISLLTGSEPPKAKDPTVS
As to the kind of experiment: Activation of HSF1 in human NCI-H460 cells assessed as upregulation of HSP70 protein levels at 10 to 30 uM after 12 hrs by Western blot analysis. In kind it is cell-based. The method in brief: (§1)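 NCI-H460 cells treated 12 h at 10 or 30 μM; HSF1, HSP27 and HSP70 detected by Western blot.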
Background: A western blot detects proteins with antibodies after separation by electrophoresis.

For data set [2], the target named is T1, Heat shock factor protein 1 (Homo sapiens). As to the kind of experiment: Activation of HSF1 in human NCI-H460 cells assessed as upregulation of HSP25 protein levels at 10 to 30 uM after 12 hrs by Western blot analysis. In kind it is cell-based. The procedure, abridged:
as §1

A further data set has as its system NCI-H460. Briefly: Upregulation of HSF1 protein level in human NCI-H460 cells at 10 to 30 uM after 12 hrs by Western blot analysis. In kind it is functional, cell-based. The procedure, abridged:
as §1

The target in data set [3] is T1, Heat shock factor protein 1 (Homo sapiens). As to the kind of experiment: Activation of HSF1 in human NCI-H460 cells expressing pGL4-hsp70 construct assessed as upregulation of hsp70 promoter activity at 10 to 30 uM after 12 hrs by luciferase reporter gene assay. Type of data set: cell-based. The method in brief:
(§2)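 NCI-H460 cells stably carrying hsp25 or hsp70 promoter–luciferase reporters, seeded, treated after 24 h at 10 or 30 μM and harvested 12 h later. Lysate luciferase normalized to β-galactosidase; mean of three independent experiments, fold-change vs negative control.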
Background: A reporter such as luciferase makes a cellular process visible.

The target is the same in data set [4]. As to the kind of experiment: Activation of HSF1 in human NCI-H460 cells expressing pGL4-hsp25 construct assessed as upregulation of hsp25 promoter activity at 10 to 30 uM after 12 hrs by luciferase reporter gene assay. In kind it is cell-based. The procedure, abridged:
as §2

In the next data set the test system is L132. As to the kind of experiment: Cytotoxicity against human L-132 cells assessed as reduction in cell viability up to 20 uM after 24 hrs by MTT assay. In kind it is cell-based. Conditions: l132, 24 h. The method in brief:
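L132 cells treated 24 h at indicated doses up to 20 μM. MTT (5 mg/mL in PBS) 4 h at 37 °C, formazan dissolved in DMSO, absorbance at 540 nm converted to cell number via calibration curve. Celastrol positive control.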
On the technique in general: Tetrazolium dyes change colour on reduction, which living cells bring about.

Data set [5] has as its target T1, Heat shock factor protein 1 (Homo sapiens). Briefly: Activation of HSF1 in human NCI-H460 cells assessed as upregulation of HSP25 protein levels at 1 uM after 12 hrs by Western blot analysis. In kind it is cell-based. The method in brief: (§3)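 Cells were grown to 30% confluence and treated for 12 h. Equal protein amounts were lysed and cleared at 13 000 rpm for 30 min at 4 °C, then boiled in sample buffer for 5 min. Proteins were resolved by 8% or 12% SDS-PAGE and transferred to nitrocellulose. Membranes were blocked in 5% milk/PBST, given primary antibody for 18 h at 4 °C and an HRP secondary, and developed by ECL.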

Data set [6] shares this target. Briefly: Activation of HSF1 in human NCI-H460 cells assessed as upregulation of HSP70 protein levels at 1 uM after 12 hrs by Western blot analysis. Type of data set: cell-based. The procedure, abridged:
as §3

The text below walks through data of ChEMBL document CHEMBL4190282, “The Conjugated Double Bond of Coniferyl Aldehyde Is Essential for Heat Shock Factor 1 Mediated Cytotoprotection” (J Nat Prod, 2017).

Active and inactive are the calls of the source. No cut-off for these calls is given here.

Take `COc1cc(CCC=O)ccc1O`: the result (in data set [1]; in data set [2]; in the data set with NCI-H460; in data set [3]; in data set [4]) was inactive.

Turning to `COc1cc(CCCO)ccc1O`, the outcome (in data set [1]; in data set [2]; in the data set with NCI-H460; in data set [3]; in data set [4]) was inactive.

`CC1=C(O)C(=O)C=C2C1=CC=C1[C@@]2(C)CC[C@@]2(C)[C@@H]3C[C@](C)(C(=O)O)CC[C@]3(C)CC[C@]12C` [CELASTROL]: in the data set on L132, the Activity result was “Toxic”. The result in data set [5] and in data set [6] was Active.
